# Source: PubChem
# SENP8 block-1: SENP8 protease inhibition; Q96LD8; AID 2540; purified SENP8, Z-RLRGG-aminoluciferin cleavage, luminescence; inhibition, % at 10 µM; 1.2% of 330,000 active; in the data active means inhibition above about 50%
# SENP8 block-2: SENP8 (human) protease inhibition. Q96LD8. inhibition, % at 20 µM. AID 602440. recombinant SENP8, Nedd8 substrate fluorescence. 0.64% of 360,000 active; in the data active means inhibition mostly above about 40%, no sharp cut-off; inactive means mostly below about 27%
# SENP6 inh: SENP6 protease inhibition; Recombinant SENP6 catalytic domain, aminoluciferin luminescence; inhibition, % at 10 µM; 1.8% of 330,000 active; Q9GZR1; AID 2599;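 active means inhibition above about 50% at the single tested dose, limit read from the data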;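 further: plate controls were DMSO wells with enzyme for no effect and DMSO wells lacking enzyme for full effect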
# SENP1 inh: SENP1 (human) catalytic domain inhibition; inhibition, % at 10 µM; 0.21% of 360,000 active; recombinant SENP1 catalytic domain, CyPet-SUMO1-YPet FRET cleavage;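 active means inhibition at least 30% at 10 µM, raw YFP signal under a set limit, fluorescence ratio 0.5 to 1.5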;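 further: 0% = enzyme with DMSO and 100% = no enzyme wells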
#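 Material – human SENP1 catalytic domain · Input – SENP1 enzyme, 20 pM final · Compound dosing – single concentration of 10 µM compound, 0.5% DMSO final · Timing – enzyme reaction for 50 min at room temperature, dark · Measured by – FRET fluorescence in CFP and YFP emission channels · Control set – no-enzyme wells low, DMSO-plus-enzyme wells high control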
# SENP7 inh: inhibitors of human SENP7 protease; Q9BQF6; recombinant SENP7, Z-RLRGG-aminoluciferin luminescence, 40 min; inhibition, % at 5 µM; 1.5% of 330,000 active; AID 434973;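 active means inhibition above about 50% at the single test dose, limit read from the data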;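 further: plate controls were DMSO with enzyme for no effect and no enzyme buffer wells for full effect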
# Target sequence (Q9BQF6 706-1050 limits assumed): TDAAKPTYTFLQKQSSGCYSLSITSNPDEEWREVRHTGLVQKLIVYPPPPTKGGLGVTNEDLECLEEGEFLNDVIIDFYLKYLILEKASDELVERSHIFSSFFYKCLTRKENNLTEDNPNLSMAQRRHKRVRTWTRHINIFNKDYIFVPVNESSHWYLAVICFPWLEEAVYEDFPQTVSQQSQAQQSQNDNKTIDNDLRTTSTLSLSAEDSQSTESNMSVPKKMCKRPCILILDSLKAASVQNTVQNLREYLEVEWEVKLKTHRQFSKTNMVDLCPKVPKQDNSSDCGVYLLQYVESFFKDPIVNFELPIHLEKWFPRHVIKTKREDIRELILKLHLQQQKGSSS
# SENP8 conf: human SENP8 inhibition, confirmed; shares compounds with SENP7 inh; inhibition, % at 12.5 µM; Recombinant SENP8, Z-RLRGG-aminoluciferin luminescence, 60 min; AID 488912; 40% of 6,200 active;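 active means mean inhibition across replicates above about 50%, limit read from the data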
# SENP6 confirm: human SENP6 inhibition, confirmed | inhibition, % at 12.5 µM | recombinant SENP6, Z-RLRGG-aminoluciferin luminescence | shares compounds with SENP7 inh | 58% of 6,200 active
# SENP7 confirm: human SENP7 inhibition, confirmed; shares compounds with SENP7 inh; recombinant SENP7, Z-RLRGG-aminoluciferin luminescence, 40 min; inhibition, % at 12.5 µM; 69% of 6,200 active; AID 488917
# Casp3 SENP sel: inhibits human caspase-3 in SENP selectivity test | purified caspase-3, Z-DEVD-aminoluciferin luminescence, 60 min | shares compounds with SENP7 inh | inhibition, % at 12.5 µM | 60% of 6,200 active;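 active means mean inhibition above about 50%, limit read from the data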;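 further: plate controls were enzyme with DMSO for no effect and wells without caspase-3 for full effect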
# Target sequence (P42574 28-227 limits assumed): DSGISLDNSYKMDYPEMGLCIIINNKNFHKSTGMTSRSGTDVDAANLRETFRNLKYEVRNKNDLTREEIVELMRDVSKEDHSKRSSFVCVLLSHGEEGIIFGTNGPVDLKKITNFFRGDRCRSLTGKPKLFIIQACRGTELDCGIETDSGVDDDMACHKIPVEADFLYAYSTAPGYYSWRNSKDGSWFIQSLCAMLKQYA
# Luc interf: interferes with luciferase luminescence in SENP counter-screen; inhibition, % at 12.5 µM; Pre-incubated SENP8/Z-RLRGG-aminoluciferin, luciferase luminescence interference; 39% of 6,200 active; shares compounds with SENP7 inh;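 active means mean inhibition above about 50% when retested at one dose, limit read from the data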;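 further: plate controls were DMSO wells with completed reaction for no effect and substrate without enzyme for full effect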
# * marks the source's active call; other numbers are inactive results; i = inactive; · = not tested or not shown. Hits are enriched below; roughly 2.5% of the tested compounds scored in any of these assays.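 How the source made its calls, unless noted: active means mean inhibition above about 50% in the one-dose retest (limit read from the data); inactive means the rest.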
SMILES,SENP8 block-1,SENP8 block-2,SENP6 inh,SENP1 inh,SENP7 inh,SENP8 conf,SENP6 confirm,SENP7 confirm,Casp3 SENP sel,Luc interf
COc1c(OC(C)=O)ccc(/C=C/c2ccc3ccccc3n2)c1[N+](=O)[O-],89.2*,18.8,93.8*,1.8,90.8*,86.0*,96.9*,98.7*,84.5*,41.4
Cc1cc(C)n(CCc2nc(-c3ccc(-c4ccccc4)cc3)cs2)n1,19.5,3.5,83.1*,0.6,79.5*,26.8,49.6,68.0*,36.1,21.1
CCN(CC)S(=O)(=O)c1cccc(NC(=O)C(=O)c2c(-c3ccccc3)cc3ccccn23)c1,5.2,34.1,-11.0,-32.8,0.4,·,·,·,·,·
O=C(N/N=C/c1coc2ccccc2c1=O)c1cn(-c2ccccc2)nc1-c1ccc(F)cc1,-0.9,-15.4,9.9,-2.8,3.7,·,·,·,·,·
CCOc1ccc(S(=O)(=O)N(C)CC(=O)N2CCN(CC)CC2)cc1,-1.4,5.2,-11.5,3.2,-7.2,·,·,·,·,·
COc1ccc(-c2cn3cc(C)ccc3n2)cc1OC,35.5,-333.0,57.1*,2.0,15.9,67.5*,64.8*,90.5*,88.9*,77.5*
CCOC(=O)c1csc(Nc2nc3ccc(F)cc3s2)n1,-18.4,-4.7,58.0*,-10.8,3.1,1.3,-2.4,12.4,6.0,2.1
O=C(Nc1nccs1)c1sc2ccccc2c1Cl,75.3*,-88.5,87.7*,3.0,70.7*,1.8,58.2*,90.9*,69.6*,6.9
O=C(Nc1nc2c(Cl)cccc2s1)c1ccc(Br)o1,-2.5,-154.7,-1.6,-13.2,1.6,·,·,·,·,·
CNC(C)C#Cc1ccc2oc3cccc(OC)c3c(=O)c2c1 (centres undefined),-6.4,i,11.7,-0.3,0.4,·,·,·,·,·
O=C(CNCc1ccc(F)cc1)Nc1cc(S(=O)(=O)N2CCOCC2)ccc1Cl,-4.7,17.6,2.0,-0.2,4.9,·,·,·,·,·
O=C(O)C1OC(C(=O)O)C(C(=O)O)C1C(=O)O (centres undefined),·,8.8,·,0.8,·,·,·,·,·,·
O=C(CCCc1nc2ccccc2s1)NC1CCOC1=O (centres undefined),3.6,6.4,-6.2,-1.4,3.8,·,·,·,·,·
O=C(NCc1cccnc1)C(=O)N/N=C/c1ccccc1[N+](=O)[O-],-1.4,3.2,9.5,3.2,6.9,·,·,·,·,·
N#CCC(=N)N1CCN(c2ccc(F)cc2)CC1,6.7,-32.4,19.3,-6.9,9.2,·,·,·,·,·
O=C(CCN1C(=O)C2CC=CCC2C1=O)Nc1nccs1 (centres undefined),-2.3,6.8,-6.3,2.8,-1.5,·,·,·,·,·
Cc1cc(C(=O)Nc2ccc(Cl)cc2)c(C)n1-c1ccccc1,89.2*,6.6,93.0*,-14.1,91.2*,91.2*,97.6*,102.3*,88.5*,29.5
CC1(C(=O)NCc2cccc3ccccc23)CCN1C(=O)C1(c2ccccc2)CCCC1 (centres undefined),·,32.3,·,1.4,·,·,·,·,·,·
COc1cccc(/C=N/NC(=O)CNC(=O)C(c2ccccc2)c2ccccc2)c1O,42.9,-266.8,51.6*,-18.7,3.9,38.3,43.9,62.6*,58.8*,-3.1
COC(=O)C[C@@H]1C=C[C@@H](NS(=O)(=O)c2ccccc2OC)[C@@H](CO)O1,·,10.4,·,1.1,·,·,·,·,·,·
CSc1nc2nc3c(cn2n1)C(=O)CC(c1ccccc1)C3 (centres undefined),-0.2,-3.8,4.3,53.5,-12.8,·,·,·,·,·
CSc1nc2nc(-c3ccccc3)cc(=O)n2[nH]1,11.0,18.6,53.3*,-0.1,9.3,27.3,22.3,63.8*,74.8*,50.3*
COc1ccc(C2CC(=O)N3CN(Cc4ccco4)CSC3=C2C#N)cc1 (centres undefined),9.4,12.3,-4.0,-10.1,0.2,·,·,·,·,·
CCNc1nc(N)nc(-c2cc(Cl)ccc2O)n1,55.5*,-297.1,82.8*,-21.0,65.2*,71.5*,69.2*,90.0*,44.3,9.8
O=C(c1ccccc1)N1CCC(CC2CC(c3cccc(Br)c3)=NO2)(C(=O)NCC2CCCCC2)CC1 (centres undefined),-11.1,50.4*,-18.7,0.5,-10.1,·,·,·,·,·
SMILES,SENP8 block-1,SENP8 block-2,SENP6 inh,SENP1 inh,SENP7 inh,SENP8 conf,SENP6 confirm,SENP7 confirm,Casp3 SENP sel,Luc interf
O=C(CCCC(=O)c1ccc(O)cc1)c1ccc(O)cc1,88.6*,15.7,93.0*,0.8,73.8*,91.5*,91.5*,100.7*,92.4*,91.5*
Cc1ccc(/C=C/C(=O)c2c(C)nc3ccccn23)cc1,-18.2,7.0,16.2,1.4,102.6*,32.4,19.3,32.7,4.8,21.5
O=[N+]([O-])c1ccc(Cl)c(S(=O)(=O)Nc2cccc(-c3ccc(N4CCCC4)nn3)c2)c1,86.3*,6.6,92.0*,2.3,41.8,47.4,90.8*,97.7*,85.9*,13.1
Cc1ccc(-c2cc(C(=O)N3CCCC3)no2)cc1,62.1*,6.4,67.8*,2.4,6.7,-18.3,24.4,86.1*,63.2*,2.7
O=S1(=O)CC(N2CC=CC2)CN1Cc1cn(Cc2cccc(C(F)(F)F)c2)nn1 (centres undefined),·,19.9,·,0.3,·,·,·,·,·,·
O=C(COC(=O)CCC(=O)c1ccc(F)cc1)Nc1cccc(S(=O)(=O)N2CCCC2)c1,-2.1,15.5,88.5*,5.3,-1.8,3.4,-4.2,-10.4,-2.9,-2.5
O=C(/C=C/[C@H]1O[C@@H](n2ccc(=O)[nH]c2=O)[C@H](O)[C@@H]1O)NCc1ccc2c(c1)OCO2,·,19.3,·,-0.8,·,·,·,·,·,·
CC1C(=O)N2CCCc3cc(NC(=O)C(=O)NCc4ccccn4)cc1c32 (centres undefined),-11.7,8.2,-22.1,2.2,7.5,·,·,·,·,·
O=C(O)CSc1nc2c(cnn2-c2ccccc2)c(=O)n1-c1ccc(Br)cc1,41.3,19.3,55.8*,0.2,3.4,40.2,37.3,24.4,9.5,59.7*
Cc1ccc(-c2cc(C(=O)N3CCOCC3)no2)cc1,45.3,9.8,60.9*,1.1,58.1*,52.8*,49.7,82.3*,81.2*,55.2*
COc1ccc(N(CC(=O)NCc2cccnc2)S(=O)(=O)c2ccc(C)c([N+](=O)[O-])c2)cc1,6.7,7.7,2.9,1.8,6.2,·,·,·,·,·
CCOC(=O)CSc1nc2ccc(C)cc2cc1C#N,-4.5,6.8,-27.1,21.8,6.3,·,·,·,·,·
COc1ccc(C(=O)O/N=C(/c2cccs2)C(C)(C)C)cc1,3.0,19.6,-54.9,4.8,1.4,·,·,·,·,·
Oc1c(Br)cc(Br)cc1CNc1ccccn1,3.3,34.5,2.6,1.8,-0.1,·,·,·,·,·
O=C(Nc1cccc2cccnc12)C1CCCC1,-3.4,12.3,3.4,-1.0,2.9,·,·,·,·,·
CCc1cccc(CC)c1C(OC(C)=O)c1cccnc1 (centres undefined),55.2*,14.6,-24.5,0.7,-2.9,8.3,10.0,18.5,9.6,5.5
